Results from ChEMBL document CHEMBL2163188, “Discovery of piragliatin--first glucokinase activator studied in type 2 diabetic patients” (J Med Chem, 2012).

Target: T1, Hexokinase-4 (Homo sapiens) (UniProt P35557)
T1 sequence (whole entry): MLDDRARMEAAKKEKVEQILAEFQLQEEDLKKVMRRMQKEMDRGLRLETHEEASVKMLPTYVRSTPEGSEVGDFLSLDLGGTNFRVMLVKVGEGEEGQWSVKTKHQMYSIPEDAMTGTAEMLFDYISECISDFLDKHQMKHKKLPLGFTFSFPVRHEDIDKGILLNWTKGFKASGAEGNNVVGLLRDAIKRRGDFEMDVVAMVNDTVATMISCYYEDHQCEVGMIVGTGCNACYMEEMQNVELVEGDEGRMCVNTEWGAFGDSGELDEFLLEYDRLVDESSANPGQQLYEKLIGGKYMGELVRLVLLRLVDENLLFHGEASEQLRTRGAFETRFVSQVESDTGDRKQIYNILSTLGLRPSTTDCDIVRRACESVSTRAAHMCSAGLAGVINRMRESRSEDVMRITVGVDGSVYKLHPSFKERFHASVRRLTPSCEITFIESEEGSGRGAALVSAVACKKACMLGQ
Test: Activation of human recombinant glucokinase assessed as concentration required for 1.5 fold increase in enzymatic activity
Outline: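 Human recombinant GK; activator at fixed concentrations from ∼0.010 to 30 μM, each in duplicate, with glucose held at 5 mM. SC1.5 is the activator concentration giving a 1.5-fold rise in enzymatic activity over untreated GK. Assay CV was about 15%.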

Q: For `CS(=O)(=O)c1ccc(C(CC2CCCC2)C(=O)Nc2nccs2)cc1C#N` (racemic), which Activity is on record?
A: 0.188 µM

Q: How did the Activity turn out when `CS(=O)(=O)c1ccc(C(CC2CCCC2)C(=O)Nc2nccs2)cc1C(F)(F)F` (racemic) was run?
A: 0.068 µM

Q: `CS(=O)(=O)c1ccc(C(CC2CCCC2)C(=O)Nc2nccs2)cc1Cl` (racemic) was tested. Which Activity did it give?
A: 0.119 µM
